Data on eight molecules can be found in ChEMBL document CHEMBL4145568, “Antiplasmodial Diterpenoids and a Benzotropolone from Petradoria pumila” (J Nat Prod, 2018).

The test system of one experiment is Plasmodium falciparum. Nature of the experiment: Antimalarial activity against Plasmodium falciparum Dd2 ring stage parasite assessed as decrease in parasite viability after 72 hrs by SYBR green 1 dye based assay. Format: functional, organism-based. The procedure, abridged:
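Ring-stage cultures at 1% hematocrit and 1% parasitemia grown 72 h at 37 °C under 5% CO2, 5% O2, 90% N2 with increasing drug concentrations. Viability read by SYBR Green I DNA quantitation. IC50 from nonlinear regression, mean of three independent determinations each in duplicate, ± SEM.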

The test system of another experiment is A2780. Nature of the experiment: Cytotoxicity against human A2780 cells assessed as inhibition of cell growth after 2 days by Alamar blue assay. Format: functional, cell-based. Particulars: A2780, 48 h; call rule not given here. On the technique in general: Alamar Blue is a resazurin reagent that responds to reducing activity.
Setting [1] is: Plasmodium falciparum, Dd2, 72 h, read-out: IC50.

For `C=C[C@](C)(O)[C@@H]1C[C@@H]2[C@@]3(C)C(=O)CCC(C)(C)[C@@H]3CC[C@@]2(C)O1`, the IC50 – broadly, the concentration needed to halve the response being measured – in the experiment on Plasmodium falciparum (setting [1]) was more than 20 µM; in the experiment with A2780, more than 50 µM.

`C=C[C@](C)(O)[C@@H]1C[C@@H]2[C@@]3(C)[C@@H](O)CCC(C)(C)[C@@H]3CC[C@@]2(C)O1`: the IC50 in the experiment on Plasmodium falciparum (setting [1]) is more than 20 µM; in the experiment with A2780, more than 50 µM. As to `COc1cc([C@@H]2Oc3c(OC)cc(/C=C/COC(C)=O)cc3[C@H]2COC(C)=O)ccc1O`, the IC50 entry with Plasmodium falciparum was “Not Active”.

Turning to `C=C[C@@](C)(OC(C)=O)[C@@H]1C[C@@H]2[C@@]3(C)C(=O)CCC(C)(C)[C@@H]3CC[C@@]2(C)O1`, the IC50 result is “Not Active” with Plasmodium falciparum and more than 50 µM in the experiment with A2780.

Consider `COc1cc([C@@H]2Oc3c(OC)cc(/C=C/COC(=O)CC(C)C)cc3[C@H]2COC(=O)CC(C)C)ccc1O`, for which the IC50 with Plasmodium falciparum (setting [1]) was more than 20 µM.

Consider `C=C[C@@](C)(OC(C)=O)[C@@H]1C[C@@H]2[C@@]3(C)[C@@H](O)CCC(C)(C)[C@@H]3CC[C@@]2(C)O1`, for which the half-inhibitory concentration (IC50) with Plasmodium falciparum (setting [1]) is 7.3 µM; with A2780 it was more than 50 µM.

For `COc1cc2c(C)cccc2ccc1=O`, the IC50 is more than 20 µM with Plasmodium falciparum (setting [1]) and more than 50 µM in the experiment with A2780.

For the molecule `C[C@@H]1CC[C@H]2[C@@H](C)C(=O)O[C@@H]3O[C@@]4(C)CC[C@@H]1[C@]32OO4` [ARTEMISININ], the half-inhibitory concentration (IC50) in the experiment on Plasmodium falciparum (setting [1]) came out at 0.0085 µM.
